Assay results gathered from unrelated publications.
Compare with care: the assays were run in different laboratories.
Target: Tyrosine-protein kinase ZAP-70 (ZAP70, Homo sapiens, UniProt P43403)
Residues used in one study (P43403 1-619): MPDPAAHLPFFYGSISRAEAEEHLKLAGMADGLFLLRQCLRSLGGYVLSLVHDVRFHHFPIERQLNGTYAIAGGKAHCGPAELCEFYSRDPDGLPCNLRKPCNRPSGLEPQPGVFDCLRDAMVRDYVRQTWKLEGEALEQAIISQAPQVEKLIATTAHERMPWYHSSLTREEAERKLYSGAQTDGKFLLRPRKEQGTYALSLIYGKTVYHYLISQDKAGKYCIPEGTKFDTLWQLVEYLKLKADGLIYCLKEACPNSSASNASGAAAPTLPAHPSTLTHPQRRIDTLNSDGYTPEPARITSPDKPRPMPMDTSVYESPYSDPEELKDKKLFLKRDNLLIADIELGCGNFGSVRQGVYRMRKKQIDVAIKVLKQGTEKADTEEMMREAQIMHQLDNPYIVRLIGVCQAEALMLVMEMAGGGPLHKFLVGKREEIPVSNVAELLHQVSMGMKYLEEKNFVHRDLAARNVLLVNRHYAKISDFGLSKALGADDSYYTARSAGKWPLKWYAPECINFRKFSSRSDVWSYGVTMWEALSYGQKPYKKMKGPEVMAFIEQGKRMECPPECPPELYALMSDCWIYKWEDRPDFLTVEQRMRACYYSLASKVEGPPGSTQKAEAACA

O=C(Nc1cccnn1)N1CCN([C@@H]2CCOc3cc(C(F)(F)F)ccc32)CC1  inhibition (enzyme activity; inhibitor; 20 µM): 1%
C[C@H](C(=O)N[C@H]1COc2ccccc2[C@@H]1S(C)(=O)=O)c1ccc(F)cc1  inhibition (enzyme activity; inhibitor; 10 µM): 5%
Cc1nn(C)cc1-c1nc2c(N3CCN(Cc4ccc(Cl)cc4)CC3)c(Cl)cnc2[nH]1  remaining binding (binding; competition with immobilised ligand; 1 µM): 100%
C#Cc1n[nH]c2c(-c3cn(C(C)c4ccccn4)c(=O)[nH]c3=O)cc(F)cc12 (stereo not drawn)  inhibition (enzyme activity; inhibitor; 1 µM): 16.2%
Cn1cc(-c2cc(F)cc(N3CCn4c(cc5c4CCCC5)C3=O)c2CO)cc(Nc2ccc(N3CCN(C4COC4)CC3)cn2)c1=O  inhibition (enzyme activity; inhibitor; 0.1 µM): 16%
N#CC1(c2ccccn2)CCN(Cc2cc(C(=O)O)c(=O)n3ccccc23)CC1  remaining binding (cell-free assay; competition with immobilised ligand; 1 µM): 100%
Cn1cc(-c2cccc(N3CCc4c(sc5c4CC(C)(C)C5)C3=O)c2CO)cc(Nc2ccncn2)c1=O  inhibition (enzyme activity; inhibitor; 1 µM): 3%
Nc1ncc(-c2nc(N3CCOCC3)nc(N3CCOCC3)n2)c(C(F)F)n1  remaining binding (binding; competition with immobilised ligand; 10 µM): 94%
O=c1[nH]c2ccccc2n1C1CCN(Cc2ccc(-c3[nH]c4cc5ncnc5cc4nc3-c3ccccc3)cc2)CC1  remaining signal (cell-free assay; 0.5 µM): 97.3%
COc1ncccc1-c1cnn2ccc(N3CCN(C(=O)OC(C)C)CC3)nc12  remaining binding (binding; competition with immobilised ligand; 1 µM): 88%
Cn1cncc1[C@@](O)(COc1ccc(C#N)cc1-c1ccc(OC(F)(F)F)cc1)c1ccc(C#N)cc1  remaining binding (cell-free assay; competition with immobilised ligand; 1 µM): 100%
COc1cc(Nc2ncc(F)c(Nc3ccc4c(n3)NC(=O)C(C)(C)O4)n2)cc(OC)c1OC  inhibition (binding; 10 µM): 100%
c1ccc(C(NCCNC(c2ccccc2)c2ccccc2)c2ccccc2)cc1  inhibition (enzyme activity; inhibitor; 10 µM): 3%
CC(C)(C)c1cc(C=C(C#N)C#N)cc(Br)c1O  remaining activity (enzyme activity; inhibitor; 0.5 µM): 91.6%
Cc1ncc(C)n2nc(/C=C/c3nc(N4CCCC4)cc(N4CCOCC4)n3)nc12  inhibition (enzyme activity; inhibitor; 10 µM): -6%
